Shown are actives, neighbours in structure and some others; about 2.9% of the full set was active somewhere.
MEKK2mut PB1 HTS: signal of MEK5 binding to mutant human MEKK2 PB1 domain. percent response, % at 10 µM. bead flow cytometry, Alexa488-MEK5 binding to MEKK2 mutant. 290,000 compounds, 0.35% hits. AID 1530; in the data active means percent response above about 24%, passing the limit was not always enough
MEKK3 PB1 HTS: MEKK3-MEK5 PB1 interaction, increase or decrease. Q99759. bead-based flow cytometry, Alexa488-MEK5 binding to MEKK3; actives lie on both sides; 0 = blocked by unlabeled MEK5, 100 = vehicle. binding response (% of control), % at 10 µM. 290,000 compounds, 1.4% hits. AID 1529;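 active means binding response more than 3 SD above or below the average of its plate-row segment, actives on both sides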;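 further: Alexa488 bead fluorescence after subtracting the streptavidin-only scavenger bead signal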
Dynein cargo inh: blocks dynein driven cargo transport along microtubules | 220,000 compounds, 0.47% hits | z-score, hits read low | 3617.4 mouse cells, GR-EGFP nuclear translocation imaging; test concentration mostly 20 µM; stimulated with dexamethasone, 1 µM; stronger effect = lower value;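 active means plate z-score of nuclear minus cytoplasmic receptor signal below a set negative limit, without overly bright fluorescence or cell loss, cut at about -3.5 in these data, passing the limit was not always enough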;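 further: z-score of nuclear minus cytoplasmic ring GR-EGFP intensity difference per well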
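Also added: dexamethasone, 1.0 µM final. Medium: tet-free, stripped-serum medium. Detection: fixed, Hoechst-stained cells imaged at 10x for EGFP. Read-out: nuclear-to-cytoplasmic GR-EGFP distribution per well. Times: induction 48 h, compound 1 h, agonist 30 min.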
Beta2AR agonist: activates human beta-2 adrenergic receptor causing internalization; Am2.2-beta2AR cells, FAP receptor internalization, flow cytometry; 340,000 compounds, 0.43% hits; response, % (concentration not given with the values); P07550; AID 504454;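 active means response above a set limit, near 3 SD of response in nonfluorescent compounds, cut at about 42% in these data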
Target sequence (P07550 whole entry, looked up): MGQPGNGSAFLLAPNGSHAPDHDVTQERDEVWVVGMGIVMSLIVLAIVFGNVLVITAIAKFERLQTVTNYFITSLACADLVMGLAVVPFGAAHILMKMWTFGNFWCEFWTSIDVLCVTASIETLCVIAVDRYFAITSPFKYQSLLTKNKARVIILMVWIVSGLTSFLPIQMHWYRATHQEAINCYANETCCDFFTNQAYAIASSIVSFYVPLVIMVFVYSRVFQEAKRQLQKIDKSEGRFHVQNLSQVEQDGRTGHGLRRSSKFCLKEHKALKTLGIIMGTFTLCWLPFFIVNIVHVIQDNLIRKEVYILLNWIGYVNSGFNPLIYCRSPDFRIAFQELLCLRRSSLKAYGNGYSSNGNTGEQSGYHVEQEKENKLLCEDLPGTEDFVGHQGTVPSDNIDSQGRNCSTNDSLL
ATG4B inhibitor: ATG4B (human) cysteine protease inhibition; inhibition, % at 8.33 µM; 340,000 compounds, 0.51% hits; ATG4B cleavage of LC3-PLA2, NBD-HPC fluorescence, 1 h; in the data active means inhibition above about 40%
MEKK2 WT-MEK5: raises or lowers MEK5 binding to wildtype human MEKK2 PB1 domain; Q9Y2U5; binding response (% of control), % at 10 µM; bead flow cytometry, Alexa488-MEK5 binding to MEKK2 WT; actives lie on both sides; 290,000 compounds, 1.1% hits; in the data active means binding response below about 67% or above about 130%
Active calls of the source: *; nt = no result given; + = active, no number; ! = a repeat was not active; [ ] = remark or other dose.

SMILES	MEKK2mut PB1 HTS	MEKK3 PB1 HTS	Dynein cargo inh	Beta2AR agonist	ATG4B inhibitor	MEKK2 WT-MEK5
O=C(/C(=C\c1ccccc1)c1nc2ccccc2[nH]1)c1ccc(Cl)cc1	5	93	-2.4	15	-2	5.0*
C[C@@H](C(=O)N1CCN(C(=O)OC(C)(C)C)CC1)n1cc(-c2cn([C@@H](C)C(=O)N3CCN(C(=O)OC(C)(C)C)CC3)nn2)nn1	4	89	0.5	nt	nt	4.0*
CCCCN(C)CC(O)Cn1cc(/C=C/C(=O)c2cccs2)c2ccccc21 (stereo unspecified)	2	105	0.024	-36	0	131
O=C(COc1cc2oc(=O)c3c(c2cc1Cl)CCC3)Nc1ccc(CN2CCOCC2)cc1	-9	100	nt	42*	6	99
Cc1cc(/C=C(\C#N)C(=O)NCc2cccs2)c(C)n1-c1ccccc1F	3	101	-1	8	-2	103
Cc1ccc(C(C)C)c(OCc2nn(CC(=O)c3ccc(Cl)cc3)c3[n+]2CCCCC3)c1	18	91	-6.9	32	13	192*
O=C(Nc1ccc(NC(=O)c2ccccc2Cl)cc1)c1cccnc1	-28	39*[inhibitor]	nt	12	-12	53*[inhibitor]
COc1cccc(CN2CC(C(=O)NCC3CCOCC3)CCC2=O)c1 (stereo unspecified)	9	103	nt	-6	-2	100
CN1Cc2sc(NC(=S)NC(=O)c3ccccc3)c(C#N)c2CC1(C)C	11	93	1.3	-49	-16	-14*
CN(Cc1ccsc1)C(=O)Cn1cc(Br)ccc1=O	1	101	nt	4	-12	105
CC(C)(C)C1CCc2c(C(=O)N/N=C/c3cccs3)csc2C1 (stereo unspecified)	2	104	0.49	94*	3	102
O=C(NNC(=O)C1CCCN(c2ncccn2)C1)c1ccncc1 (stereo unspecified)	-7	107	0.83	3	-11	103
COc1ccccc1NC(=O)CN1CCN(CC(=O)Nc2ccc(OC)c(OC)c2)CC1	7	107	nt	14	-1	111
COC(=O)c1ccn(CSc2cc(Cl)ccc2Cl)n1	nt	nt	nt	-4	-5	nt
Cc1ccc(Cl)cc1NC1=C/C(=N\S(=O)(=O)c2cccs2)c2ccccc2C1=O	-2	99	-0.55	45*!	-1	93
Cc1cc(N2CCCC2)nc2ccc(NC(=S)NCCCN3CCC(C)CC3)cc12	-1	127	-0.46	6	-3	112
Cc1csc(C(C)N(C)C(=O)CCc2nnc(CCc3ccccc3)o2)n1 (stereo unspecified)	-11	101	-0.57	-3	-10	97
Cc1cccc(C)c1NC(=O)NC1(C(=O)NCc2ccncc2)CCCCC1	-2	99	nt	1	1	94
CC(=O)NNC(=O)c1sc(=S)n(C)c1C	1	95	0.28	-4	-9	-5.0*
CC(=O)Nc1ccc(NC(=O)C(C)OC(=O)c2cccs2)cc1 (stereo unspecified)	nt	nt	nt	4	1	nt
O=C(N/N=C/c1ccccc1)c1ccco1	3	103	-0.005	0	-2	94
Cc1cc(=O)oc2ccc(OCC(=O)N(Cc3ccc(F)cc3)Cc3ccco3)cc12	11	107	-0.87	61*	-23	104
CCOc1ccc(-c2c(C(=O)N/N=C/c3ccc(Cl)cc3)nnn2-c2nonc2N)cc1	-9	97	nt	-4	-8	88
CCOC(=O)c1ccccc1NS(=O)(=O)c1cnn(CC)c1C	13	108	nt	-1	0	110
CCc1ccc(S(=O)(=O)/N=C2/C=C(Sc3ncn[nH]3)C(=O)c3ccccc32)cc1	0	102	-6.7*	55*	15	99
SMILES	MEKK2mut PB1 HTS	MEKK3 PB1 HTS	Dynein cargo inh	Beta2AR agonist	ATG4B inhibitor	MEKK2 WT-MEK5
CCCCCCCCCCCCCCCC[n+]1cccc(C(=O)N(CC)CC)c1	9	76	-5.1*	15	6	126
COCCN(C(=O)c1sc2ccccc2c1Cl)c1c(N)n(CC(C)C)c(=O)[nH]c1=O	nt	nt	nt	-7	0	nt
Oc1ccc(-c2csc(Nc3ncccn3)n2)c(O)c1	1	104	-0.36	-8	1	96
CCC(Cc1ccccc1)n1c(=S)[nH]c2ccccc2c1=O (stereo unspecified)	+	136*	0.052	-10	2	nt
CCN(CC)C(=O)[C@H]1C[C@H](CC(=O)NCCc2ccccn2)C(=O)N2CCc3c([nH]c4ccc(Cl)cc34)[C@]12C	nt	nt	nt	-3	-5	nt
Cc1cccc(C(=O)Nc2ccc(C)c(OC(=O)c3cccc(C)c3)c2)c1	-26	2.0*[inhibitor]	-0.15	nt	nt	-2.0*[inhibitor]
CN(C)CCCN(C(=O)c1ccc2c(c1)OCCO2)c1nc2cc3c(cc2s1)OCO3	-2	96	nt	2	2	103
CCNC(=O)NC(=O)C(C)OC(=O)CCS(=O)(=O)c1ccc(C)cc1 (stereo unspecified)	-13	97	0.054	1	5	94
CCN1CCN(C(=O)C(=O)c2cn(CC(=O)N3CCCCCC3)c3ccccc23)CC1	9	102	nt	5	-5	56*
O=C(Nc1nnc(-c2ccc3c(c2)CCCC3)o1)c1ccc(Cl)cc1Cl	1	103	1.3	-1	17	104
Cc1ccc(-c2csc(NC(=O)CSc3nc4ccccc4c(=O)n3CCCN(C)C)n2)cc1	67*	107	0.039	13	-11	207*
CC(=O)Nc1ccc(SCC(=O)NC(=O)c2ccc(S(=O)(=O)N(C)C)cc2)cc1	nt	nt	nt	18	-2	nt
Cc1cccc(C(=O)Nc2ccc3ccccc3c2)c1	-1	106	nt	1	-3	103
Cc1cc(N2C(=O)C=CC2=O)c([N+](=O)[O-])cc1C	0	103	-6.3*	24	-11	101
COC(CNC(=O)C(=O)Nc1cc2c3c(c1)CC(=O)N3CCC2)OC	1	102	nt	1	9	100
Nc1ccc(C23CC4CC(CC(O)(C4)C2)C3)cc1	-5	98	-1.2	-10	-4	98
Cc1nnc(N2CCC(C(=O)N3CCCCC3)CC2)c2nn(-c3ccc(Cl)cc3)c(C)c12	-3	99	nt	2	53*	103
CCNC(=O)CON=C1c2ccccc2-c2ccccc21	0	99	-0.053	-1	-17	103
COc1ccccc1/C=C/CN1CCC(n2nccc2NC(=O)CCc2ccccc2)CC1	11	103	nt	3	5	138*
Cc1oc(-c2cc(F)ccc2F)nc1CN1CCN(C)C(=O)[C@@H]1C	-11	54	0.44	-5	-1	22*
CC1N(C)c2cc(NC(=O)c3ccco3)ccc2C1(C)C (stereo unspecified)	3	101	0.36	2	-2	-7.0*
COc1ccc(N2CCN(C(=O)C(=O)c3cn(CC(=O)N4CCCCCC4)c4ccccc34)CC2)cc1	5	97	nt	18	-5	-5.0*
C#CC[N+]1(CC#Cc2ccccc2)CCOCC1	3	102	-0.43	-8	-5	103

From PubChem BioAssay
